Key:
Assay type in all cases: functional
NCI-H23 = assay: Tested in vitro for cytotoxicity in NCI-H23 cell line of Non-Small Cell Lung Cancer; conditions: Homo sapiens, read-out: Log TGI (converted)
Procedure, shortened: (§1)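 Compounds dissolved in DMSO, then diluted 500-fold into aqueous medium. The resulting aqueous solutions or suspensions were added to the cultured human tumour cell lines, and the cells were exposed for 48 h. Growth was read colorimetrically in one of two ways: a metabolic assay in which viable cells reduce a tetrazolium salt to a formazan dye, or a protein stain for total cellular protein.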

SK-MEL-2 = assay: Tested in vitro for cytotoxicity in SK-MEL-2 cell line of Melanoma; conditions: Homo sapiens, read-out: Log TGI (converted); procedure, shortened: as §1
DMS-114 [1] = assay: Tested in vitro for cytotoxicity in DMS114 cell line of Small Cell Lung Cancer; conditions: Homo sapiens, read-out: Log TGI (converted); procedure, shortened: as §1
SK-OV-3 = assay: Tested in vitro for cytotoxicity in SK-OV-3 cell line of Ovarian Cancer; conditions: Homo sapiens, read-out: Log TGI (converted)
Procedure, shortened: (§2)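 Compounds dissolved in DMSO and diluted 500-fold into aqueous medium; aliquots of the resulting solutions or suspensions added to cultured human tumor cells for 48 h. Growth read colorimetrically, either by tetrazolium reduction to formazan by viable cells or by protein staining of total cellular protein.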

UACC-62 = assay: Tested in vitro for cytotoxicity in UACC-62 cell line of Melanoma; conditions: Homo sapiens, read-out: Log TGI (converted); procedure, shortened: as §2
HT-29 = assay: Tested in vitro for cytotoxicity in HT-29 cell line of Colon Cancer; conditions: Homo sapiens, read-out: Log TGI (converted); procedure, shortened: as §1
OVCAR-3 = assay: Tested in vitro for cytotoxicity in OVCAR-3 cell line of Ovarian Cancer; conditions: Homo sapiens, read-out: Log TGI (converted)
Procedure, shortened: (§3)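 Compound DMSO solutions diluted 500-fold into aqueous medium; the resulting solutions or suspensions were added to cultured human tumor cells for 48 h. Growth was read colorimetrically, either by tetrazolium reduction to formazan by viable cells or by a protein stain for total cellular protein.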

DMS-273 = assay: Tested in vitro for cytotoxicity in DMS273 cell line of Small Cell Lung Cancer; conditions: Homo sapiens, read-out: Log TGI (converted); procedure, shortened: as §1
HOP-92 = assay: Tested in vitro for cytotoxicity in HOP-92 cell line of Non-Small Cell Lung Cancer; conditions: Homo sapiens, read-out: Log TGI (converted); procedure, shortened: as §1
M19-MEL = assay: Tested in vitro for cytotoxicity in M19-MEL cell line of Melanoma; conditions: Homo sapiens, read-out: Log TGI (converted); procedure, shortened: as §1
A549 = assay: Tested in vitro for cytotoxicity in A549/ATCC cell lines; conditions: Homo sapiens; procedure, shortened: as §1
IGROV-1 [2] = assay: Tested in vitro for cytotoxicity in IGROV1 cell line of Ovarian Cancer; conditions: Homo sapiens, read-out: Log TGI (converted); procedure, shortened: as §1
HL-60 = assay: Tested in vitro for cytotoxicity in HL-60(TB) cell line of Leukemia; conditions: Homo sapiens, read-out: Log TGI (converted)
Procedure, shortened: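 Compounds were dissolved in DMSO and diluted 500-fold in aqueous medium. Aliquots of the resulting solution or suspension were added to the cultured cells for 48 h. Growth was read colorimetrically, either by tetrazolium reduction to formazan in viable cells or by a total-protein stain.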

XF498 = assay: Tested in vitro for cytotoxicity in XF498 cell line of CNS Cancer; conditions: Homo sapiens, read-out: Log TGI (converted); procedure, shortened: as §3
SW-620 = assay: Tested in vitro for cytotoxicity in SW-620 cell line of Colon Cancer; conditions: Homo sapiens, read-out: Log TGI (converted); procedure, shortened: as §2
CCRF-CEM [3] = assay: Tested in vitro for cytotoxicity in CCRF-CEM cell line of Leukemia; conditions: Homo sapiens, read-out: Log TGI (converted); procedure, shortened: as §1
DMS-114 [4] = assay: Tested in vitro for cytotoxicity in DMS114 cell lines; conditions: Homo sapiens; procedure, shortened: as §1
HOP-18 = assay: Tested in vitro for cytotoxicity in HOP-18 cell line of Non-Small Cell Lung Cancer; conditions: Homo sapiens, read-out: Log TGI (converted); procedure, shortened: as §1
RPMI-8226 = assay: Tested in vitro for cytotoxicity in RPMI-8226 cell line of Leukemia; conditions: Homo sapiens, read-out: Log TGI (converted); procedure, shortened: as §1
KM-20L2 = assay: Tested in vitro for cytotoxicity in KM20L2 cell line of Colon Cancer; conditions: Homo sapiens, read-out: Log TGI (converted); procedure, shortened: as §3
CCRF-CEM [5] = assay: Tested in vitro for cytotoxicity in CCRF-CEM cell lines; conditions: Homo sapiens; procedure, shortened: as §1
ACHN = assay: Tested in vitro for cytotoxicity in ACHN cell line of Renal cancer; conditions: Homo sapiens, read-out: Log TGI (converted); procedure, shortened: as §1
HCT-116 = assay: Tested in vitro for cytotoxicity in HCT116 cell line of Colon Cancer; conditions: Homo sapiens, read-out: Log TGI (converted); procedure, shortened: as §1
SF-295 = assay: Tested in vitro for cytotoxicity in SF-295 cell line of CNS Cancer; conditions: Homo sapiens, read-out: Log TGI (converted); procedure, shortened: as §1
IGROV-1 [6] = assay: Tested in vitro for cytotoxicity in IGROV1 cell lines; conditions: Homo sapiens; procedure, shortened: as §1
MOLT-4 = assay: Tested in vitro for cytotoxicity in MOLT-4 cell line of Leukemia; conditions: Homo sapiens, read-out: Log TGI (converted); procedure, shortened: as §1
DLD-1 = assay: Tested in vitro for cytotoxicity in DLD-1 cell line of Colon Cancer; conditions: Homo sapiens, read-out: Log TGI (converted); procedure, shortened: as §1
A498 = assay: Tested in vitro for cytotoxicity in A498 cell line of Renal cancer; conditions: Homo sapiens, read-out: Log TGI (converted); procedure, shortened: as §1
SK-MEL-5 = assay: Tested in vitro for cytotoxicity in SK-MEL-5 cell line of Melanoma; conditions: Homo sapiens, read-out: Log TGI (converted); procedure, shortened: as §2
UACC-257 = assay: Tested in vitro for cytotoxicity in UACC-257 cell line of Melanoma; conditions: Homo sapiens, read-out: Log TGI (converted); procedure, shortened: as §2
Malme-3M = assay: Tested in vitro for cytotoxicity in MALME-3M; conditions: Homo sapiens; procedure, shortened: as §1

Question: With `COc1ccc2[nH]c3c(C)c4cc[n+](C)cc4c(C)c3c2c1` as the compound, how does the TGI (NCI-H23) read?
Answer: The TGI was 10 µM.

Question: What about the TGI (SK-MEL-2) of the same compound?
Answer: The TGI was 63.1 µM.

Question: What about the TGI (DMS-114 [1]) of the same compound?
Answer: Its TGI is 6.31 µM.

Question: And the TGI (SK-OV-3)?
Answer: The TGI was over 100 µM.

Question: What about the TGI (UACC-62) of the same compound?
Answer: Its TGI is over 100 µM.

Question: What about the TGI (HT-29) of the same compound?
Answer: Its TGI is over 100 µM.

Question: What about the TGI (OVCAR-3) of the same compound?
Answer: The TGI was 100 µM.

Question: What about the TGI (DMS-273) of the same compound?
Answer: The TGI was 63.1 µM.

Question: And the TGI (HOP-92)?
Answer: The TGI was 79.4 µM.

Question: What about the TGI (M19-MEL) of the same compound?
Answer: Its TGI is 25.1 µM.

Question: And the GI50 (A549)?
Answer: Its GI50 is 1.52 µM.

Question: And the TGI (IGROV-1 [2])?
Answer: The TGI was over 100 µM.

Question: And the TGI (HL-60)?
Answer: The TGI was over 100 µM.

Question: And the TGI (XF498)?
Answer: Its TGI is 10 µM.

Question: And the TGI (SW-620)?
Answer: Its TGI is over 100 µM.

Question: And the TGI (CCRF-CEM [3])?
Answer: The TGI was over 100 µM.

Question: What about the GI50 (DMS-114 [4]) of the same compound?
Answer: Its GI50 is 0.811 µM.

Question: And the TGI (HOP-18)?
Answer: The TGI was over 100 µM.

Question: What about the TGI (RPMI-8226) of the same compound?
Answer: Its TGI is over 100 µM.

Question: And the TGI (KM-20L2)?
Answer: Its TGI is over 100 µM.

Question: What about the GI50 (CCRF-CEM [5]) of the same compound?
Answer: Its GI50 is 4.22 µM.

Question: What about the TGI (ACHN) of the same compound?
Answer: Its TGI is over 100 µM.

Question: And the TGI (HCT-116)?
Answer: The TGI was over 100 µM.

Question: And the TGI (SF-295)?
Answer: Its TGI is 6.31 µM.

Question: And the GI50 (IGROV-1 [6])?
Answer: The GI50 was 3.62 µM.

Question: And the TGI (MOLT-4)?
Answer: The TGI was over 100 µM.

Question: And the TGI (DLD-1)?
Answer: Its TGI is over 100 µM.

Question: What about the TGI (A498) of the same compound?
Answer: Its TGI is over 100 µM.

Question: And the TGI (SK-MEL-5)?
Answer: Its TGI is 20 µM.

Question: And the TGI (UACC-257)?
Answer: Its TGI is over 100 µM.

Question: What about the GI50 (Malme-3M) of the same compound?
Answer: The GI50 was 5.27 µM.
